Sampled rows, rich in hits. Any-hit rate of the full collection: about 1.4%.
m-calpain inh: inhibitors of pig calpain II. purified calpain II, fluorogenic peptide substrate, 30 min. inhibition, % at 16 µM. hit rate 0.37% among 220,000. AID 1236;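 active = inhibition above about 50%, limit read from the data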
thrombin 1536: blocks human thrombin protease activity. AID 1046. alpha-thrombin, Boc-VPR-AMC fluorogenic substrate cleavage. inhibition, % at 5 µM. P00734. hit rate 0.26% among 220,000;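 active = inhibition at or above 40%; inactive = inhibition below 40%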
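Test system: human alpha-thrombin; medium: pH 7.5 Tris-saline with Tween 20; times: reaction at room temperature; signal: AMC fluorescence at 355 nm excitation and 460 nm emission; also added: Boc-VPR-AMC substrate, 15 µM final; dosing: one concentration per compound, 5 µM, with 0.2% DMSO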
FXIa inh: factor XIa (human) inhibition. purified FXIa, Boc-Glu-Ala-Arg-AMC fluorogenic substrate. inhibition, % at 5 µM. hit rate 0.14% among 220,000;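 active = inhibition of at least 40%; inactive = inhibition below 40%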;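 also: fluorescence of freed AMC excited at 355 nm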
hK5 inh: blocks human kallikrein 5 protease activity | Q9Y337 | recombinant hK5, fluorogenic AMC substrate cleavage | inhibition, % at 5 µM | hit rate 0.59% among 210,000 | AID 873;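 active = inhibition of 40% or more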
Target sequence (Q9Y337 67-293 limits assumed): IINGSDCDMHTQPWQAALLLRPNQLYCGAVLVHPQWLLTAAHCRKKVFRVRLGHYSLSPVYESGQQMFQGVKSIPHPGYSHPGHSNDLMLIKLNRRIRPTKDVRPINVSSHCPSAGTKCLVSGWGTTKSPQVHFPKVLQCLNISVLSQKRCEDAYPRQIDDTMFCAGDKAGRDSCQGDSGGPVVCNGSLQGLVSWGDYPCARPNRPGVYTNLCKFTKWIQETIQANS
FXIIa inh: blocks human coagulation factor XIIa protease activity | P00748 | AID 800 | hit rate 0.3% among 220,000 | purified FXIIa, Boc-QGR-AMC fluorogenic substrate, 2 h | inhibition, % at 5 µM; in the data active = inhibition above about 40%
Of the large screens only hits and unclear results are named; the others gave an inactive call; ! = a repeat was not active.

COc1ccccc1NC(=O)c1csc2c1CCCC2	hK5 inh 63.1
COCCCNC(=O)C(F)(F)C(F)(F)C(=O)NCCCOC	hK5 inh 122
O=C(Oc1cccc2cccnc12)c1ccco1	none
CCCc1c(O)nc(SCCN(CCC)CCC)[nH]c1=O	none
Cc1ccc(C2CC(c3ccc(Cl)cc3)n3nc(N)nc3N2)cc1 (stereo unspecified)	none
CCC(=O)n1nc(-c2ccc(Cl)cc2)nc1SC	thrombin 1536 57
CN(C)S(=O)(=O)c1ccc(C(=O)Oc2cc(=O)[nH]c3ccccc23)cc1	thrombin 1536 40.3
O=C(O)CCC(=O)CCC(=O)c1ccc(Cl)cc1	hK5 inh 44
COc1ccccc1N(/N=C1\Sc2ccccc2C1=O)C(C)=O	none
NC(CC(=O)O)c1ccc(Br)cc1 (stereo unspecified)	none
COC(=O)c1[nH]c2cc(OC)ccc2c1NC(=O)CCN1CCCCC1	FXIa inh 45
COC(=O)c1cc(CSc2nnc(NC3CCCCC3)s2)oc1C	hK5 inh 42
CC(C)(C)c1nc(SCC(=O)N2CCCC2)c2ccccc2n1	none
CCCCCCCSc1nnc(-c2ccccc2N)c(=O)[nH]1	none
CNCc1cc2ccc(C)cc2[nH]c1=O	hK5 inh 45
COc1ccc(NC(C)c2cc(Cl)ccc2O)cc1 (stereo unspecified)	m-calpain inh 50
O=C(O)C(Cc1ccccc1)N1C(=O)/C(=C/c2ccccc2)SC1=S (stereo unspecified)	none
Cc1ccc(S(=O)(=O)NCCc2cccs2)cc1	none
NC(=O)C(=CNc1nc(-c2ccc(Cl)c(Cl)c2)cs1)C(N)=O	none
NC(=O)c1c(NC(=O)C2CCCO2)sc2c1CCC2 (stereo unspecified)	FXIIa inh 50
CN(CCN1CCOCC1)Cc1nc(-c2ccc(Cl)cc2)no1	none
Cc1cccc(Nc2c([N+](=O)[O-])cc(C(=O)N3CC(=O)Nc4ccccc43)cc2[N+](=O)[O-])c1	none
NC(CCCCCP(=O)(c1ccccc1)c1ccccc1)C(=O)O (stereo unspecified)	none
Cc1cc(NC(=S)N(Cc2cccc(Br)c2)CC2CCC(C(=O)O)CC2)ccc1Cl (stereo unspecified)	m-calpain inh 53 (no result: hK5 inh)
NC(=O)NOCc1ccccc1	FXIa inh 45
Cn1c(=O)c([N+](=O)[O-])c(N2CCN(Cc3ccc4c(c3)OCO4)CC2)c2ccccc21	none
CCOC(=O)CN(C(=O)CSc1nnc2c(n1)[nH]c1ccc(F)cc12)c1ccccc1	m-calpain inh 59
CCCCCCCc1c(O)nc(SCCN(C)C)[nH]c1=O	FXIa inh 69
Cc1ccc(NC(=O)CN(c2cc(C)cc(C)c2)S(=O)(=O)c2c(C)noc2C)nc1	hK5 inh 40
Cc1ccc(N2CC(C)Cn3c2nc2c3c(=O)n(CC(=O)OCc3ccccc3)c(=O)n2C)cc1C (stereo unspecified)	hK5 inh 44
O=C1CC(SCc2nc3ccccc3[nH]2)C(=O)N1c1ccc(F)cc1 (stereo unspecified)	hK5 inh 54
CCCCc1ccc(-n2nnnc2SCC(=O)Nc2cc(OC)c([N+](=O)[O-])cc2C)cc1	none
COc1ccc(Cl)cc1NC(=O)/C=C\C(=O)O	none
Cc1ccc(S(=O)(=O)N(CC(=O)NCCC2=CCCCC2)Cc2ccccc2)cc1	FXIIa inh 42.0
CNS(=O)(=O)c1cc(C(=O)O)ccc1OC	FXIIa inh 41
COc1ccccc1NS(=O)(=O)c1cc(NC(=O)Nc2ccccc2)ccc1N1CCCCC1	hK5 inh 53
Cc1cc(=O)oc2ccc(OCC(=O)NCc3ccco3)cc12	none
O=C(N/N=C/C(Br)=C/c1ccccc1)c1cnccn1	none
Cc1ccc2cc(CNC(C)(C)C)c(=O)[nH]c2c1	none
CCN(CC)S(=O)(=O)c1ccc(OC)c(NC(=O)c2cc(=O)[nH]c3ccccc23)c1	none
CSc1nc2cc(Oc3cccc(Cl)c3Cl)c(Cl)cc2[nH]1	m-calpain inh 61 (no result: thrombin 1536, FXIa inh, hK5 inh, FXIIa inh)
O=C(c1cc([N+](=O)[O-])ccc1N1CCCCC1)N1CCCC1	none
Cc1cc(=O)oc2cc(OCC(=O)NCc3ccco3)ccc12	hK5 inh 42
Cc1ccc(C)c(S(=O)(=O)NCCCN2CCOCC2)c1	thrombin 1536 42
Cc1nc(-c2cnn(-c3ccccc3)c2)c2cc(C)oc2n1	thrombin 1536 66.9
COc1ccccc1-c1nnc(SCC(=O)NCc2c(C)c(Cl)cc(C(C)C)c2O)o1	m-calpain inh 51
O=C(Cn1cnc2cc([N+](=O)[O-])ccc2c1=O)Nc1ccccc1-c1ccccc1	none
COc1ccccc1CNC(=O)c1csc2c1CCCC2	none
C=C(C)CC1N(c2cccc(OC)c2)C(=O)C2C(C(=O)O)C3C=CC21O3 (stereo unspecified)	hK5 inh 45
CC[C@H](C)C(C(=O)N1CCN(C(=O)OC(C)(C)C)CC1)n1cc(C(Cc2ccc(O)cc2)NC(=O)OC(C)(C)C)nn1 (stereo partly specified)	none
COc1ccc(CNc2nc3c(c(=O)n(Cc4ccc(F)cc4)c(=O)n3C)n2C)cc1	m-calpain inh 80
CC(C)Oc1ccc(CNC(=S)N/N=C/c2ccc([N+](=O)[O-])cc2)cc1	FXIIa inh 53
O=C(/C=C/c1ccco1)Nc1ccc(Cl)c(S(=O)(=O)N2CCOCC2)c1	none
COc1ccc(/C=C2/SC(=S)N(n3c(C)ccc3C)C2=O)cc1	FXIIa inh 83.7
CN1CCN(C(=O)c2ccc(C(C)(C)C)cc2)CC1	none
Cc1cccc(NC2SC(=O)N(c3ccccc3)C2=O)c1 (stereo unspecified)	hK5 inh 80
Cc1ccc(N=C2CCCN2Cc2ccccc2)c(C#N)c1	none
Clc1ccc(C2CSc3c4ncnc-4ncn32)cc1 (stereo unspecified)	hK5 inh 46
COc1ccccc1NC(=O)c1sc2ncn(Cc3ccc(C)cc3)c(=O)c2c1C	thrombin 1536 99.1
Cc1nc(SCC(=O)NC(=O)NC(C)C)nc(C)c1C	hK5 inh 50
CN(C)S(=O)(=O)Nc1cc(Cl)cc(Cl)c1	none
O=S(=O)(N1CCCCC1)N1CCN(c2ccccc2F)CC1	FXIIa inh 48
Cc1cc2cc(CN(Cc3ccc4c(c3)OCO4)C(=O)c3ccco3)c(=O)[nH]c2cc1C	hK5 inh 54
Cc1ccc(O)c(CO)n1	none
O=C(Nc1nc(-c2cccs2)cs1)c1ccc(Cl)cc1	thrombin 1536 75, FXIa inh 43
CCCOC(=O)Nc1cc(OC)ccc1[N+](=O)[O-]	m-calpain inh 63.1
Cc1cc(NC(=O)CSc2nnc(-c3ccccc3)c(-c3ccccc3)n2)no1	none
Cc1ccccc1N1CCN(Cc2c[nH]c3ccccc23)CC1	FXIIa inh 48
COc1ccc(Cc2n[nH]c(=S)n2NC(=O)Nc2ccc(Cl)c(Cl)c2)cc1	none

Screening results deposited in PubChem by several laboratories.
